Calls of active or inactive are those of the source. The rule behind the calls is not given here.
Key:
Plasmodium falciparum = assay: Antiparasitic activity against Plasmodium falciparum W2 after 48 hrs by YOYO-1 probe-based flow cytometry; assay type: functional; conditions: W2, 48 h
[1] = test system: Trypanosoma brucei brucei; assay: Antiparasitic activity against bloodstream form of Trypanosoma brucei brucei 449 after 48 hrs by ATPlite assay; assay type: functional; conditions: Trypanosoma brucei, 449, 48 h
[2] = target: Rhodesain (Trypanosoma brucei rhodesiense) (UniProt Q95PM0); assay: Inhibition of recombinant Trypanosoma brucei rhodesiense rhodesain expressed in Pichia pastoris assessed as first order rate constant using Cbz-Phe-Arg-AMC as substrate after 30 mins by fluorescence assay
In short: (§1)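 Recombinant rhodesain with fluorogenic substrate Cbz-Phe-Arg-AMC. Preliminary screen at a fixed inhibitor concentration of 50 µM. Equal volume of DMSO served as negative control and E-64 as irreversible positive control. Active compounds went on to continuous assays at seven concentrations, from minimally to fully inhibitory, giving kinac (min-1), Ki (nM) and k2nd = kinac/Ki (M-1 min-1).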

Procathepsin L [3] = target: T1, Procathepsin L (Homo sapiens, UniProt P07711); assay: Inhibition of human cathepsin L assessed as second order rate constant using Cbz-Phe-Arg-AMC as substrate after 10 mins by fluorescence assay
Target sequence in this assay (P07711 114-333 limits assumed): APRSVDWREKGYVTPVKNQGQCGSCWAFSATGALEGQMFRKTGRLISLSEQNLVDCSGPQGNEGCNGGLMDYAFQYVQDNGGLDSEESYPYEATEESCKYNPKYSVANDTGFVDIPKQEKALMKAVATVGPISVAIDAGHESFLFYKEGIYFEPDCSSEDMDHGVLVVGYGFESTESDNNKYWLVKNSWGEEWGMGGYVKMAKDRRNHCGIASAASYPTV

Procathepsin L [4] = target: T1, Procathepsin L; assay: Inhibition of human cathepsin L assessed as first order rate constant using Cbz-Phe-Arg-AMC as substrate after 10 mins by fluorescence assay
Target sequence in this assay (P07711 114-333 limits assumed): as above

Falcipain 2 = target: T2, Falcipain 2 (Plasmodium falciparum, UniProt Q9N6S8); assay: Inhibition of recombinant Plasmodium falciparum falcipain-2 expressed in Escherichia coli M15(pREP4) using Cbz-Phe-Arg-AMC as substrate by fluorescence assay
T2 sequence (Q9N6S8 whole entry): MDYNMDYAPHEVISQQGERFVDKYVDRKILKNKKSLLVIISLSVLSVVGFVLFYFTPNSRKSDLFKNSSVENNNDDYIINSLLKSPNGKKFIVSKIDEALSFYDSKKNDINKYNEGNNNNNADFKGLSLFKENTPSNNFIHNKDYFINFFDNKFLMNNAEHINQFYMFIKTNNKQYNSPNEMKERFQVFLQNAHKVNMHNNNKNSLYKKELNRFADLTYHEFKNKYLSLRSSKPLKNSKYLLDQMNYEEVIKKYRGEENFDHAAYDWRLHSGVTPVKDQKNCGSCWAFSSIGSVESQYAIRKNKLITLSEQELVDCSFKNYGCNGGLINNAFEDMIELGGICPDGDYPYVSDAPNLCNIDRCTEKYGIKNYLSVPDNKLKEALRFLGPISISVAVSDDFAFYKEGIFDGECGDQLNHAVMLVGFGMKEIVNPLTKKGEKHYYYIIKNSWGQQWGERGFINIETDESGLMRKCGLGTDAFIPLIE

[5] = target: Rhodesain (Trypanosoma brucei rhodesiense) (UniProt Q95PM0); assay: Inhibition of recombinant Trypanosoma brucei rhodesiense rhodesain expressed in Pichia pastoris assessed as second order rate constant using Cbz-Phe-Arg-AMC as substrate after 30 mins by fluorescence assay; in short: as §1
Procathepsin L [6] = target: T1, Procathepsin L; assay: Inhibition of human cathepsin L using Cbz-Phe-Arg-AMC as substrate after 10 mins by fluorescence assay
Target sequence in this assay (P07711 whole entry): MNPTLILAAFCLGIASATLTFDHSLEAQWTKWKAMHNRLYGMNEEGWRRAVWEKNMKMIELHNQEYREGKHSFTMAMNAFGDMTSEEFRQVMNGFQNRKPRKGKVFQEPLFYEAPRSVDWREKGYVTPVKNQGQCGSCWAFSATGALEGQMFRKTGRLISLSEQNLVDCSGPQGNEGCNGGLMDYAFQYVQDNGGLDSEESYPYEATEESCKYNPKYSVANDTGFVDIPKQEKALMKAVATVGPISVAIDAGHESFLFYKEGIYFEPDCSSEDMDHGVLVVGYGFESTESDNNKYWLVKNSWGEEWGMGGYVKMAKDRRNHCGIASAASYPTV

Rhodesain = Rhodesain (Trypanosoma brucei rhodesiense, UniProt Q95PM0); assay: Inhibition of recombinant Trypanosoma brucei rhodesiense rhodesain expressed in Pichia pastoris using Cbz-Phe-Arg-AMC as substrate after 30 min by fluorescence assay
In short: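 Recombinant rhodesain with fluorogenic Cbz-Phe-Arg-AMC substrate. Compounds were first screened at a fixed 50 µM, with DMSO as negative control and an irreversible clan CA cysteine-protease inhibitor as positive control. Continuous assays at seven inhibitor concentrations, from minimally to fully inhibitory, gave kinac (min-1) and Ki, with k2nd = kinac/Ki (M-1 min-1).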

[7] = test system: Trypanosoma brucei brucei; assay: Antiparasitic activity against bloodstream form of Trypanosoma brucei brucei 449 after 24 hrs by ATPlite assay; assay type: functional; conditions: Trypanosoma brucei, 449, 24 h
[8] = Cytotoxicity against human HeLa cells assessed as decrease in cell viability after 48 hrs by MTT assay; assay type: cell-based
[9] = Selectivity index, ratio of CC50 for human HeLa cells to EC50 for Trypanosoma brucei brucei 449 for 48 hrs; assay type: toxicity, cell-based; conditions: read-out: Ratio CC50/EC50
[10] = target: Rhodesain (Trypanosoma brucei rhodesiense) (UniProt Q95PM0); assay: Inhibition of recombinant Trypanosoma brucei rhodesiense rhodesain expressed in Pichia pastoris using Cbz-Phe-Arg-AMC as substrate at 50 uM after 30 mins by fluorescence assay; in short: as §1

Sequence of Rhodesain (Trypanosoma brucei rhodesiense) (Q95PM0 1-450): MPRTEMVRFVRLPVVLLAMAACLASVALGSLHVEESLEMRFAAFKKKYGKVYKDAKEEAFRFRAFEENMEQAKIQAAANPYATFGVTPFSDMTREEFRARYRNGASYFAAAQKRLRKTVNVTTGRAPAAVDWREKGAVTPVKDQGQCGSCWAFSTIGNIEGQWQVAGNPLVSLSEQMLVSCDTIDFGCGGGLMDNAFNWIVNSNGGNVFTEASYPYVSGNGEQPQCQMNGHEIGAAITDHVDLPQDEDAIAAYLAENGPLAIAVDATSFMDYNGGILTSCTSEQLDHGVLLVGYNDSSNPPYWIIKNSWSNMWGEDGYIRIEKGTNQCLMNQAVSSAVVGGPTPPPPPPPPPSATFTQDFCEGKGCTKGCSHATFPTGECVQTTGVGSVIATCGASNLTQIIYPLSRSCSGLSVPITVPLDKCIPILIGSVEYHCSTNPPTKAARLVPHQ
Sequence of Rhodesain (Q95PM0 whole entry): as the sequence (Q95PM0 1-450) above

| inhibition [10] | SMILES | EC50 (Plasmodium falciparum) [µM] | EC50 [1] [µM] | Kinact [2] [min⁻¹] | K (Procathepsin L [3]) [×10³ /M/min] | Kinact (Procathepsin L [4]) [min⁻¹] | IC50 (Falcipain 2) [µM] | K [5] [×10³ /M/min] | Ki (Procathepsin L [6]) [nM] | Ki (Rhodesain) [nM] | EC50 [7] [µM] | CC50 at 48 h [8] [µM] | selectivity ratio at 48 h [9] |
| --- | --- | --- | --- | --- | --- | --- | --- | --- | --- | --- | --- | --- | --- |
| – | CCN(CC)CCCC(C)Nc1ccnc2cc(Cl)ccc12 (stereo not drawn) [CHLOROQUINE] | 0.057 | – | – | – | – | – | – | – | – | – | – | – |
| – | COC(=O)/C=C/[C@H](CCc1ccccc1)NC(=O)[C@H](Cc1ccccc1)NC(=O)OCc1ccccc1 | > 10 | 8.28 | 0.0018 | 153 | 0.004 | > 50 | 919 | 27 | 2 | 12.9 | – | – |
| – | N=C(NCCCCCCNC(=N)NC(=N)Nc1ccc(Cl)cc1)NC(=N)Nc1ccc(Cl)cc1 [CHLORHEXIDINE] | – | 0.53 | – | – | – | – | – | – | – | 0.67 | – | – |
| – | COC(=O)/C=C/[C@H](CCc1ccccc1)NC(=O)[C@H](Cc1ccccc1)NC(=O)OCc1ccc([N+](=O)[O-])cc1 | > 10 | – | 0.0012 | 64 | 0.0016 | > 50 | 347 | 25 | 3.6 | 97.2 | – | – |
| – | CC(C)C[C@H](NC(=O)OCc1ccccc1)C(=O)N[C@H](/C=C/C#N)CCc1ccccc1 | > 10 | – | 0.001 | 3.8 | 0.0012 | > 50 | 19 | 330 | 53 | – | – | – |
| – | COC(=O)/C=C/[C@H](CCc1ccccc1)NC(=O)[C@H](CC(C)C)NC(=O)OCc1ccccc1 | 4.4 | 5.02 | 0.0038 | 81 | 0.0032 | 9.53 | 509 | 40 | 7.5 | 6.08 | – | – |
| – | CC(C)C[C@H](NC(=O)OCc1ccc([N+](=O)[O-])cc1)C(=O)N[C@H](/C=C/S(=O)(=O)c1ccccc1)CCc1ccccc1 | 2.31 | – | 0.0043 | 22 | 0.005 | 1.32 | 304 | 250 | 14 | – | – | – |
| – | O=C(N[C@@H](Cc1ccccc1)C(=O)N[C@H](/C=C/S(=O)(=O)c1ccccc1)CCc1ccccc1)OCc1ccccc1 | > 10 | 18.5 | 0.0033 | 4.4 | 0.0014 | 7.33 | 663 | 290 | 5 | 23.7 | – | – |
| – | CC(=O)/C=C/[C@H](CCc1ccccc1)NC(=O)[C@H](CC(C)C)NC(=O)OCc1ccccc1 | 3.16 | 3.2 | 0.0016 | 13 | 0.0013 | 0.25 | 3800 | 110 | 0.5 | 3.85 | 9.58 | 3 |
| inactive | CC(C)C[C@H](NC(=O)OCc1ccc([N+](=O)[O-])cc1)C(=O)N[C@H](/C=C/C#N)CCc1ccccc1 | > 10 | – | – | – | – | > 50 | – | – | – | – | – | – |

From ChEMBL document CHEMBL4038340, “Development of Novel Peptide-Based Michael Acceptors Targeting Rhodesain and Falcipain-2 for the Treatment of Neglected Tropical Diseases (NTDs)” (J Med Chem, 2017)
